Test results taken from paper PMC5590101 (Journal of medicinal chemistry, 2016).
Entries after “also recorded” stand apart in the source; their conditions may differ. Like-named read-outs stand apart in the source and are kept apart here. Each block holds one compound with its values, some of them ahead of it.

Assays:
[1] = tested on: microtubules in A-10 cells; details: read-out: EC50 for microtubule depolymerization in A-10 cells; results previously published; cited from earlier work
MDA-MB-435 cells [2] = details: read-out: IC50 ± SD MDA-MB-435; results previously published; cited from earlier work
SK-OV-3 [3] = details: read-out: IC50 ± SD SK-OV-3; parental line; results previously published; cited from earlier work
SK-OV-3 MDR1-M6/6 = details: IC50 MDR1-M6/6 / IC50 SK-OV-3; results previously published; cited from earlier work
HeLa [4] = details: read-out: IC50 ± SD HeLa; parental line; results previously published; cited from earlier work
HeLa WTβIII [5] = details: IC50 HeLa WTβIII / IC50 HeLa; results previously published; cited from earlier work
CCRF-CEM = details: NCI panel, leukemia; cited from earlier work
HL-60(TB) = details: NCI panel, leukemia; cited from earlier work
K-562 = details: NCI panel, leukemia; cited from earlier work
MOLT-4 = details: NCI panel, leukemia; cited from earlier work
RPMI-8226 = details: NCI panel, leukemia; cited from earlier work
SR = details: NCI panel, leukemia; cited from earlier work
A549/ATCC = details: NCI panel, NSCLC; cited from earlier work
EKVX = details: NCI panel, NSCLC; cited from earlier work
HOP-62 = details: NCI panel, NSCLC; cited from earlier work
HOP-92 = details: NCI panel, NSCLC; cited from earlier work
NCI-H226 = details: NCI panel, NSCLC; cited from earlier work
NCI-H23 = details: NCI panel, NSCLC; cited from earlier work
NCI-H322M = details: NCI panel, NSCLC; cited from earlier work
NCI-H460 = details: NCI panel, NSCLC; cited from earlier work
NCI-H522 = details: NCI panel, NSCLC; cited from earlier work
COLO 205 = details: NCI panel, colon cancer; cited from earlier work
HCC-2998 = details: NCI panel, colon cancer; cited from earlier work
HCT-116 = details: NCI panel, colon cancer; cited from earlier work
HCT-15 = details: NCI panel, colon cancer; cited from earlier work
HT29 = details: NCI panel, colon cancer; cited from earlier work
KM12 = details: NCI panel, colon cancer; cited from earlier work
SF-268 = details: NCI panel, CNS cancer; cited from earlier work
SF-295 = details: NCI panel, CNS cancer; cited from earlier work
SF-539 = details: NCI panel, CNS cancer; cited from earlier work
SNB-19 = details: NCI panel, CNS cancer; cited from earlier work
SNB-75 = details: NCI panel, CNS cancer; cited from earlier work
U251 = details: NCI panel, CNS cancer; cited from earlier work
LOX IMVI = details: NCI panel, melanoma; cited from earlier work
M14 = details: NCI panel, melanoma; cited from earlier work
MDA-MB-435 = details: NCI panel, melanoma; cited from earlier work
SK-MEL-28 = details: NCI panel, melanoma; cited from earlier work
SK-MEL-5 = details: NCI panel, melanoma; cited from earlier work
IGROVI [6] = details: NCI panel, ovarian cancer; cited from earlier work
OVCAR-3 = details: NCI panel, ovarian cancer; cited from earlier work
OVCAR-4 = details: NCI panel, ovarian cancer; cited from earlier work
OVCAR-5 = details: NCI panel, ovarian cancer; cited from earlier work
OVCAR-8 = details: NCI panel, ovarian cancer; cited from earlier work
NCI/ADR-RES = details: NCI panel, ovarian cancer; cited from earlier work
SK-OV-3 [7] = details: NCI panel, ovarian cancer; cited from earlier work
786–0 = details: NCI panel, renal cancer; cited from earlier work
A498 = details: NCI panel, renal cancer; cited from earlier work
ACHN = details: NCI panel, renal cancer; cited from earlier work
RXF 393 = details: NCI panel, renal cancer; cited from earlier work
SN12C = details: NCI panel, renal cancer; cited from earlier work
TK10 = details: NCI panel, renal cancer; cited from earlier work
UO-31 = details: NCI panel, renal cancer; cited from earlier work
PC-3 = details: NCI panel, prostate cancer; cited from earlier work
DU-145 = details: NCI panel, prostate cancer; cited from earlier work
MCF7 = details: NCI panel, breast cancer; cited from earlier work
MDA-MB-231/ATCC = details: NCI panel, breast cancer; cited from earlier work
HS 578T = details: NCI panel, breast cancer; cited from earlier work
BT-549 = details: NCI panel, breast cancer; cited from earlier work
MDA-MB-468 = details: NCI panel, breast cancer; cited from earlier work
[8] = tested on: microtubules in A-10 cells; test: Microtubule depolymerization in A-10 cells; format: cell-based, rat; details: for microtubule depolymerization activity: tested up to 10 µM; for fold more potent than (±)-1·HCl, microtubule depolymerizing effects: relative to lead (±)-1·HCl; for fold lower microtubule depolymerizing potency than 3: relative to compound 3
MDA-MB-435 cells [9] = test: SRB antiproliferative assay, MDA-MB-435; format: cell-based; details: for IC50: Homo sapiens, MDA-MB-435, read-out: IC50 ± SD MDA-MB-435; for fold more potent than (±)-1·HCl, antiproliferative activity (MDA-MB-435): relative to lead (±)-1·HCl; for fold lower antiproliferative potency than 3: MDA-MB-435, relative to compound 3
SK-OV-3 [10] = test: SRB antiproliferative assay, SK-OV-3; format: cell-based; details: SK-OV-3 and SK-OV-3 MDR1-M6/6 cell lines
HeLa [11] = test: SRB antiproliferative assay, HeLa; format: cell-based
HeLa cells = test: Cell cycle distribution by flow cytometry; format: cell-based; details: 18 h, five-times the IC50
MDA-MB-435 xenografts = test: MDA-MB-435 flank xenograft model; format: in vivo, nude mice; details: ip, 60 mg/kg days 0 and 2, 50 mg/kg day 8; vs untreated control
In short: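 Nude mice bilaterally implanted sc in the flank with MDA-MB-435 tumour fragments; dosing began once tumours reached ~200 mm3. Test compound was given ip in PBS containing <5% (v/v) 50:50 Cremophor/DMSO. […] Tumour volumes and body weights were recorded 2–3 times weekly. Final volumes were compared with untreated controls by one-way ANOVA with Dunnett's test.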

NCI 60-cell line panel = test: NCI cancer cell line panel; format: cell-based
IGROVI [12] = test: NCI panel growth inhibition, IGROVI; format: cell-based
Bovine brain tubulin = Bovine brain tubulin (Bos taurus, UniProt P81947+Q6B856); test: Inhibition of tubulin assembly; format: biochemical; details: for fold more potent than (±)-1·HCl, tubulin assembly: relative to lead (±)-1·HCl
HeLa WTβIII [13] = test: SRB antiproliferative assay, βIII-tubulin expressing HeLa WTβIII; format: cell-based; details: Homo sapiens, read-out: IC50 ± SD HeLa WTβIII

Chain of Bovine brain tubulin (Q6B856 whole entry): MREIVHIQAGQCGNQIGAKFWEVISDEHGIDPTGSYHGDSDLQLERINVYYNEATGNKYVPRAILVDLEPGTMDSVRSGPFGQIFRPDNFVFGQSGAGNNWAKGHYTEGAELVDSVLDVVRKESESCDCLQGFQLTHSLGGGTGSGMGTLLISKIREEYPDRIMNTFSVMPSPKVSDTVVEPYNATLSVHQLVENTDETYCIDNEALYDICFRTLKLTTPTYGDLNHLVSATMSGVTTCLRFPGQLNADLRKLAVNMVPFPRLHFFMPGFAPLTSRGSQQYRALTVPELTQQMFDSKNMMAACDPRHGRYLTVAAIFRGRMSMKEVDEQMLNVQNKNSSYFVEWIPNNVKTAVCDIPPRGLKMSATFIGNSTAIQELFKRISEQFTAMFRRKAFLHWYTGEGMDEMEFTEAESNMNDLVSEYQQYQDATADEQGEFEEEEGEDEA
Chain of Bovine brain tubulin (P81947 whole entry): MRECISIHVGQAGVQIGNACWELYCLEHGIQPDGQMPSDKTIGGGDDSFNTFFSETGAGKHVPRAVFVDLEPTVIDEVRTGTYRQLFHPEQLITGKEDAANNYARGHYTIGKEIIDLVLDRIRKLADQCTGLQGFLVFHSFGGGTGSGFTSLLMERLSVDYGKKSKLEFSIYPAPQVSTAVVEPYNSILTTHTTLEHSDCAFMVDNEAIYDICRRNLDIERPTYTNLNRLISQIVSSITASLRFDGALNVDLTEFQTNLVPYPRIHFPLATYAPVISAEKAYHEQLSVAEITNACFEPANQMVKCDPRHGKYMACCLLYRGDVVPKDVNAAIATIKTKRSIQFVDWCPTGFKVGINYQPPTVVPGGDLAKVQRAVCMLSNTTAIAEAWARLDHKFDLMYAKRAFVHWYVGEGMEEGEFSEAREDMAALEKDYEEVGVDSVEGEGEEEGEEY

Compound: COc1ccc(N(C)c2nc(C)nc3c2CC(C)C3)cc1.Cl (racemic) [(±)-1·HCl, N-(4-methoxyphenyl)-N,2,6-trimethyl-6,7-dihydro-5H-cyclo-penta[d]-pyrimidin-4-aminium chloride]
- EC50 [1]: 56 nM
- IC50 (MDA-MB-435 cells [2]): 17 ± 0.7 nM
- IC50 (SK-OV-3 [3]): 38.6 ± 3.1 nM
- Rr (relative resistance) (SK-OV-3 MDR1-M6/6): 1.2
- IC50 (HeLa [4]): 37.3 ± 4.1 nM
- Rr (relative resistance) (HeLa WTβIII [5]): 0.6
- GI50 (CCRF-CEM): 16.3 nM
- GI50 (HL-60(TB)): < 10 nM
- GI50 (K-562): < 10 nM
- GI50 (MOLT-4): 31.8 nM
- GI50 (RPMI-8226): 15.7 nM
- GI50 (SR): < 10 nM
- GI50 (A549/ATCC): 24.4 nM
- GI50 (EKVX): 19.6 nM
- GI50 (HOP-62): 19.4 nM
- GI50 (HOP-92): 55.4 nM
- GI50 (NCI-H226): 31.5 nM
- GI50 (NCI-H23): 16.4 nM
- GI50 (NCI-H322M): 59 nM
- GI50 (NCI-H460): 23.4 nM
- GI50 (NCI-H522): < 10 nM
- GI50 (COLO 205): 18.3 nM
- GI50 (HCC-2998): 24 nM
- GI50 (HCT-116): 15.1 nM
- GI50 (HCT-15): < 10 nM
- GI50 (HT29): 11.8 nM
- GI50 (KM12): < 10 nM
- GI50 (SF-268): 15.2 nM
- GI50 (SF-295): < 10 nM
- GI50 (SF-539): 11.4 nM
- GI50 (SNB-19): 36.9 nM
- GI50 (SNB-75): < 10 nM
- GI50 (U251): 12.5 nM
- GI50 (LOX IMVI): 22.7 nM
- GI50 (M14): 10.2 nM
- GI50 (MDA-MB-435): < 10 nM
- GI50 (SK-MEL-28): < 10 nM
- GI50 (SK-MEL-5): < 10 nM
- GI50 (IGROVI [6]): 11 nM
- GI50 (OVCAR-3): < 10 nM
- GI50 (OVCAR-4): 26.8 nM
- GI50 (OVCAR-5): 38.5 nM
- GI50 (OVCAR-8): 32.8 nM
- GI50 (NCI/ADR-RES): < 10 nM
- GI50 (SK-OV-3 [7]): 27.5 nM
- GI50 (786–0): 34.8 nM
- GI50 (A498): < 10 nM
- GI50 (ACHN): 14.6 nM
- GI50 (RXF 393): < 10 nM
- GI50 (SN12C): 31.8 nM
- GI50 (TK10): 292 nM
- GI50 (UO-31): 13.4 nM
- GI50 (PC-3): 14.6 nM
- GI50 (DU-145): 21.4 nM
- GI50 (MCF7): < 10 nM
- GI50 (MDA-MB-231/ATCC): 24.6 nM
- GI50 (HS 578T): < 10 nM
- GI50 (BT-549): 21.9 nM
- GI50 (MDA-MB-468): < 10 nM

- IC50 (MDA-MB-435 cells [9]): 504 ± 28 nM
- fold less potent (IC50) than 4 (MDA-MB-435 cells [9]; antiproliferative, relative to N-Et analogue 4): 60 fold
Compound: COc1ccc(N(c2ncnc3occ(C)c23)C(C)C)cc1 [Compound 5, N-Isopropyl-N-(4-methoxyphenyl)-5-methylfuro[2,3-d]pyrimidin-4-amine]
- microtubule depolymerization activity [8]: ineffective

Compound: COc1ccc(N(C)c2ncnc3occ(C)c23)cc1 [Compound 3, N-(4-Methoxyphenyl)-N,5-dimethylfuro[2,3-d]pyrimidin-4-amine]
- fold more potent than (±)-1·HCl, microtubule depolymerizing effects [8]: 2.3 fold
- IC50 (MDA-MB-435 cells [9]): 4.3 ± 0.3 nM
- fold more potent than (±)-1·HCl, antiproliferative activity (MDA-MB-435) (MDA-MB-435 cells [9]): about 4 fold
- fold higher potency than (±)-1·HCl (SK-OV-3 [10]): 5 fold
- fold better activity than (±)-1·HCl (HeLa [11]; HeLa and HeLa WT βIII cell lines): 4 fold
- accumulation of cells in G2/M (HeLa cells): significant accumulation of cells in G2/M
- antitumor effect (tumor growth) (MDA-MB-435 xenografts): statistically significant antitumor effects; also recorded: statistically significant inhibition of tumor growth; also recorded: significantly inhibited tumor growth
- GI50 (NCI 60-cell line panel): < 10 nM
- GI50 (IGROVI [12]): < 10 nM

Compound: COc1ccc(Nc2ncnc3occ(C)c23)cc1 [Compound 2, N-(4-Methoxyphenyl)-5-methylfuro[2,3-d]pyrimidin-4-amine]
- microtubule depolymerization activity [8]: inactive; also recorded: essentially devoid of activity

Compound: CCCCN(c1ccc(OC)cc1)c1ncnc2occ(C)c12 [Compound 7, N-Butyl-N-(4-methoxyphenyl)-5-methylfuro[2,3-d]pyrimidin-4-amine]
- IC50 (MDA-MB-435 cells [9]): 100 ± 6.5 nM
- fold more potent than (±)-1·HCl, tubulin assembly (Bovine brain tubulin): about 2 fold

- IC50 (HeLa [11]; Homo sapiens, HeLa, read-out: IC50 ± SD HeLa): 2.8 ± 0.36 nM
- IC50 (HeLa WTβIII [13]): 24 ± 3 nM
Compound: CC(=O)O[C@H]1C(=O)[C@@]2(C)[C@H]([C@H](OC(=O)c3ccccc3)[C@]3(O)C[C@H](OC(=O)[C@H](O)[C@@H](NC(=O)c4ccccc4)c4ccccc4)C(C)=C1C3(C)C)[C@]1(OC(C)=O)CO[C@@H]1C[C@@H]2O [paclitaxel]

- IC50 (MDA-MB-435 cells [9]): 183 ± 13 nM
Compound: CCc1ccc(N(C)c2ncnc3occ(C)c23)cc1 [Compound 8, N-Methyl-N-(4-ethylphenyl)-5-methylfuro[2,3-d]pyrimidin-4-amine]
- fold lower microtubule depolymerizing potency than 3 [8]: 30 fold
- fold lower antiproliferative potency than 3 (MDA-MB-435 cells [9]): 43 fold

Compound: COc1ccc(/C=C\c2cc(OC)c(OC)c(OC)c2)cc1O [CA-4, combretastatin A-4]
- accumulation of cells in G2/M (HeLa cells): significant accumulation of cells in G2/M

Compound: CCN(c1ccc(OC)cc1)c1ncnc2occ(C)c12 [Compound 4, N-Ethyl-N-(4-methoxyphenyl)-5-methylfuro[2,3-d]pyrimidin-4-amine]
- fold lower microtubule depolymerizing potency than 3 [8]: 2 fold
- fold more potent than (±)-1·HCl, microtubule depolymerizing effects [8]: equipotent
- IC50 (MDA-MB-435 cells [9]): 8.1 ± 0.5 nM
- fold more potent than (±)-1·HCl, antiproliferative activity (MDA-MB-435) (MDA-MB-435 cells [9]): 1.4–2.1 fold
- fold more potent than (±)-1·HCl, tubulin assembly (Bovine brain tubulin): about 2 fold
- accumulation of cells in G2/M (HeLa cells): significant accumulation of cells in G2/M

Compound: CCCN(c1ccc(OC)cc1)c1ncnc2occ(C)c12 [Compound 6, N-(4-Methoxyphenyl)-5-methyl-N-propylfuro[2,3-d]pyrimidin-4-amine]
- IC50 (MDA-MB-435 cells [9]): 27.3 ± 4.5 nM
- fold more potent than (±)-1·HCl, tubulin assembly (Bovine brain tubulin): about 2 fold

Compound: CSc1ccc(N(C)c2ncnc3occ(C)c23)cc1 [Compound 9, N,5-Dimethyl-N-(4-(methylthio)phenyl)furo[2,3-d]pyrimidin-4-amine]
- fold lower microtubule depolymerizing potency than 3 [8]: 2 fold
- fold more potent than (±)-1·HCl, microtubule depolymerizing effects [8]: equipotent
- IC50 (MDA-MB-435 cells [9]): 12.3 ± 0.9 nM
- fold lower antiproliferative potency than 3 (MDA-MB-435 cells [9]): 3 fold
- fold more potent than (±)-1·HCl, antiproliferative activity (MDA-MB-435) (MDA-MB-435 cells [9]): 1.4–2.1 fold
- fold better than 3, tubulin assembly IC50 (Bovine brain tubulin; relative to compound 3): 3 fold
